From PubChem BioAssay AID743337 (The Scripps Research Institute Molecular Screening Center, 2014)
Calls of active or inactive are those of the source.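 Rule for the calls: active = IC50 of 10 µM or lower; inactive = IC50 above 10 µM.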

target: Disintegrin and metalloproteinase domain-containing protein 17 (Homo sapiens) (UniProt P78536); assay: ADAM17 inhibitor potency, late-stage follow-up, ADAM17 exosite inhibitor project, biochemical, QFRET peptide cleavage, IC50 (AID 743337); settings: recombinant ADAM17, QFRET peptide cleavage, fluorescence 3 h
Summary of the method: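 signal = fluorescence, ex 359 nm, em 460 nm | assay system = ADAM17 metalloprotease enzyme, cell-free biochemical assay | replicates = triplicate series | times = 30 min compound-enzyme preincubation, then 3 h substrate cleavage, 25 °C | also added = EDANS/DABCYL-quenched DM2 peptide substrate, 2X solution at 20 µM | medium = 50 mM HEPES buffer pH 7.5 with 0.01% Brij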

Chain of Disintegrin and metalloproteinase domain-containing protein 17 (Homo sapiens) (P78536 215-824 limits assumed): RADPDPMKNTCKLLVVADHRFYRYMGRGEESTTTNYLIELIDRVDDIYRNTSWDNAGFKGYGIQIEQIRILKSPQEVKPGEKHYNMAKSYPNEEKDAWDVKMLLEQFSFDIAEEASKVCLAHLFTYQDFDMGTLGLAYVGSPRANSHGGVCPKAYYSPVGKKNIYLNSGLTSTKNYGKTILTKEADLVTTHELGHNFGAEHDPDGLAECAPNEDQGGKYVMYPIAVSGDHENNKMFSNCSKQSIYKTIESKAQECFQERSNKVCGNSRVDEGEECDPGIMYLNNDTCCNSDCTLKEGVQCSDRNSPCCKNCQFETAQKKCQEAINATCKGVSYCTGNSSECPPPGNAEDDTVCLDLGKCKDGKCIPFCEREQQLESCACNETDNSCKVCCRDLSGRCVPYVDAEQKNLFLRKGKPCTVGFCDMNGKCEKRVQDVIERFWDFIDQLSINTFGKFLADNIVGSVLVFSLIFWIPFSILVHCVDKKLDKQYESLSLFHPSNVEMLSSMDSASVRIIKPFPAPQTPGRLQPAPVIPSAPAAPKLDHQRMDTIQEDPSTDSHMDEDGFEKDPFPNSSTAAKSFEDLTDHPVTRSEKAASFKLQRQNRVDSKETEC

| SMILES | IC50 |
| --- | --- |
| CCCCN(Cc1ccccc1)S(=O)(=O)c1cc(Br)cc2c1N(C(C)=O)C(C)C2 (centres undefined) | > 69.5 µM (inactive) |
| C=C(C)COc1ccc(-c2n[nH]c(C)c2Oc2ccccc2OC)c(O)c1 | > 69.5 µM (inactive) |
| O=C(O)CCC(=O)c1c[nH]c2ccccc12 | inactive |
| Cc1csc(-c2cnn(-c3ccccc3)c2NC(=O)c2ccc(C(F)(F)F)cc2)n1 | > 69.5 µM (inactive) |
| C=C(C)COc1ccc(-c2[nH]ncc2Oc2cccc(OC)c2)c(O)c1 | > 69.5 µM (inactive) |
| COc1ccc2nc(SCC(=O)Nc3ccc(S(=O)(=O)N4CCCC4)cc3)c(C#N)cc2c1 | > 69.5 µM (inactive) |
| COc1ccc(-c2ccc(-c3noc(-c4cccc(OC)c4)n3)c(OC)n2)cc1 | > 69.5 µM (inactive) |
| CCCOC(=O)c1ccc(Oc2cn[nH]c2-c2ccc(OCC)cc2O)cc1 | > 69.5 µM (inactive) |
| COc1cccc(C(=O)NNC(=O)C(=O)Nc2ccc(C)c(Cl)c2)c1 | > 69.5 µM (inactive) |
| O=C1NC(=O)C(Cc2ccc(Cl)cc2)(c2ccccc2)N1 (centres undefined) | 3.76 µM |
| O=C(Nc1ccc(OCC(F)(F)C(F)F)c(C(F)(F)F)c1)c1ccc(Cl)cc1 | > 69.5 µM (inactive) |
| O=C(Nc1ccc(OCC(F)(F)C(F)(F)F)c(C(F)(F)F)c1)c1ccc(F)cc1 | > 69.5 µM (inactive) |
| CS(=O)(=O)N(CC(=O)Nc1ccccc1Sc1ccccc1)c1cccc(Br)c1 | > 69.5 µM (inactive) |
| Cc1ccc(OCC(O)Cn2c3ccccc3c3ccccc32)cc1 (centres undefined) | > 69.5 µM (inactive) |
| O=C(CN(Cc1cccs1)S(=O)(=O)c1ccc(S(=O)(=O)NC2CCCCC2)cc1)Nc1ccccc1 | > 69.5 µM (inactive) |
| O=S(=O)(NCC(Nc1ccc(Cl)cc1)c1ccccc1)c1ccccc1 (centres undefined) | > 69.5 µM (inactive) |
| C=C(C)COc1ccc(-c2[nH]ncc2Oc2ccc(OC)cc2)c(O)c1 | > 69.5 µM (inactive) |
| O=C(Nc1ccc(OCC(F)(F)C(F)(F)F)c(C(F)(F)F)c1)c1ccc(Br)cc1 | > 69.5 µM (inactive) |
| COc1ccccc1NS(=O)(=O)c1cccc(NC(=O)Nc2ccc(Cl)cc2)c1 | > 69.5 µM (inactive) |
| Oc1cc2c(cc1C(c1ccc(Cl)c(Cl)c1)N1CCCC1)OCO2 (centres undefined) | inactive |
| Cc1ccc(S(=O)(=O)Nc2ccc(Cl)cc2)cc1NC(=O)c1cc2c(s1)CCCC2 | > 69.5 µM (inactive) |
| O=S(=O)(NCC(Nc1ccc(Cl)cc1)c1ccccc1)c1ccc(Cl)cc1 (centres undefined) | > 69.5 µM (inactive) |
| Cc1ccc(CC2(c3ccccc3)NC(=O)NC2=O)cc1 (centres undefined) | inactive |
| CCOc1ccc(NC(=O)CC2SC(=O)N(c3ccccc3)C2=O)cc1 (centres undefined) | 7.83 µM |
